ChEMBL document CHEMBL4602720, “Degradation versus Inhibition: Development of Proteolysis-Targeting Chimeras for Overcoming Statin-Induced Compensatory Upregulation of 3-Hydroxy-3-methylglutaryl Coenzyme A Reductase” (J Med Chem, 2020)
Calls of active or inactive are those of the source.

How the values were obtained:
[1] = molecular target: T1, Protein cereblon/3-hydroxy-3-methylglutaryl-coenzyme A reductase (Cricetulus griseus) (UniProt P00347+G3H338); assay: (§1) Protac activity at CRBN/HMGCR in Insig-1/Insig-2 deficient Chinese hamster SRD15 cells assessed as induction of HMGCR degradation after 16 hrs by immunoblotting analysis
Procedure, shortened: (§2)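 SRD15 cells treated with compound at varying concentrations for 16 h, final DMSO ≤0.1%; RIPA lysates (Lowry protein) immunoblotted for HMGCR, densitometry normalized to actin, DMSO set to 1; DC50 = concentration giving 50% loss versus DMSO, fitted to dose-response curve, mean of 3 independent experiments.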

[2] = molecular target: T2, Protein cereblon/3-hydroxy-3-methylglutaryl-coenzyme A reductase (Cricetulus griseus, UniProt P00347+G3H338); assay: as §1; procedure, shortened: as §2
T2 sequence (P00347 whole entry): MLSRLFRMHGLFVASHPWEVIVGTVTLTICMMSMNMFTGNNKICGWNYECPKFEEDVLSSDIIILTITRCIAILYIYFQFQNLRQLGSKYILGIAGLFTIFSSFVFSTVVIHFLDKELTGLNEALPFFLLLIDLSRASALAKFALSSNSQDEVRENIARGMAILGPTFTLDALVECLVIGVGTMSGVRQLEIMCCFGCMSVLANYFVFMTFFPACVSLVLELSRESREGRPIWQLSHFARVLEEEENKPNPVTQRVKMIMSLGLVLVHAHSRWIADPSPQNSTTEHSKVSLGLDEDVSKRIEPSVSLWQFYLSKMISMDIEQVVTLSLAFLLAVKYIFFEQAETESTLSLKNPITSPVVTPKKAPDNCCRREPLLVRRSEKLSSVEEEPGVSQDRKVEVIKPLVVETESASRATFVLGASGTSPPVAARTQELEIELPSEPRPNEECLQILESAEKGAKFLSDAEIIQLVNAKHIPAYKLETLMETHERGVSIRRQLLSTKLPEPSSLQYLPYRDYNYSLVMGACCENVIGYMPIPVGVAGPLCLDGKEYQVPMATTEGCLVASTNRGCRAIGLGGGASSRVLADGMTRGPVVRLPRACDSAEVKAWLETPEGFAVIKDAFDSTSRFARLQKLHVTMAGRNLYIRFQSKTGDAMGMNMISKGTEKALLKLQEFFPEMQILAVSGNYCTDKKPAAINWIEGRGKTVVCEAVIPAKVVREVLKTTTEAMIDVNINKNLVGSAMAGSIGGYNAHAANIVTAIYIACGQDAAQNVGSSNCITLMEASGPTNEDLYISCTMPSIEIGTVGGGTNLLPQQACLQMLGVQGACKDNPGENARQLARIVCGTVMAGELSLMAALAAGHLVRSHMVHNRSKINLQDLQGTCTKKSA
T2 sequence (G3H338 whole entry): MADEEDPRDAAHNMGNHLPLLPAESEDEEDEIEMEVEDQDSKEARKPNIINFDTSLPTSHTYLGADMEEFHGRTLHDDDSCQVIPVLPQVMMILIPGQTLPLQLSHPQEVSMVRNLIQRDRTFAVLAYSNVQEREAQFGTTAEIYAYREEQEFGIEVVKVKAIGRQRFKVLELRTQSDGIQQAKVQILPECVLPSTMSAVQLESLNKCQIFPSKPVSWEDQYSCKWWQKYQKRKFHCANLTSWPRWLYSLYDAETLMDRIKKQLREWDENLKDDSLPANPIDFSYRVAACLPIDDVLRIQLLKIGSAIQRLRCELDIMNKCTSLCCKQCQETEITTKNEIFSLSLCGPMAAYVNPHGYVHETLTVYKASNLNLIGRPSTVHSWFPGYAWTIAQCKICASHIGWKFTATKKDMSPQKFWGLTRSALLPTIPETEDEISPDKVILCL

[3] = molecular target: T1, Protein cereblon/3-hydroxy-3-methylglutaryl-coenzyme A reductase (Cricetulus griseus); assay: Protac activity at CRBN/HMGCR in Insig-1/Insig-2 deficient Chinese hamster SRD15 cells assessed as HMGCR level at 0.3 uM after 16 hrs by immunoblotting analysis (reference value: 1)
Procedure, shortened: (§3)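 Dose-response in SRD15 cells in Medium A with 5% FBS, 16 h treatment, DMSO final 0.1% or lower. RIPA lysates immunoblotted for HMGCR. HMGCR densitometry normalized to actin, with the DMSO group set to 1. Three repeats. DC50 is taken from a dose-response fit of the semi-quantitative blots, mean of 3 independent experiments.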

[4] = molecular target: T1, Protein cereblon/3-hydroxy-3-methylglutaryl-coenzyme A reductase (Cricetulus griseus); assay: Protac activity at CRBN/HMGCR in Insig-1/Insig-2 deficient Chinese hamster SRD15 cells assessed as HMGCR level at 3 uM after 16 hrs by immunoblotting analysis (reference value: 1); procedure, shortened: as §3
[5] = molecular target: T1, Protein cereblon/3-hydroxy-3-methylglutaryl-coenzyme A reductase (Cricetulus griseus); assay: Protac activity at human Flag-tagged CRBN YW/AA mutant /T7-tagged HMGCR transfected in Insig-1/Insig-2 deficient Chinese hamster SRD15 cells assessed as induction of HMGCR degradation at 0.01 to 1 uM after 16 hrs by immunoblotting analysis
[6] = molecular target: T1, Protein cereblon/3-hydroxy-3-methylglutaryl-coenzyme A reductase (Cricetulus griseus); assay: Protac activity at CRBN/HMGCR in 5'-GGAAGUCGAAGACCAAGAU-3' siRNA transfected in Insig-1/Insig-2 deficient Chinese hamster SRD15 cells assessed as induction of HMGCR degradation at after 16 hrs by immunoblotting analysis
Procedure, shortened: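 SRD15 cells (Insig-1/Insig-2-deficient CHO-7) in Medium A with 5% FBS at 37 °C, 5% CO2; transfected with negative-control or Crbn-targeting siRNA duplexes for 48 h, then given 1 μM degrader for 16 h. HMGCR by SDS-PAGE immunoblot of RIPA lysates. Knockdown efficiency checked by qRT-PCR against hamster GAPDH, comparative CT method. n = 3 independent experiments.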

[7] = Effect on HMGCR mRNA expression in Chinese hamster SRD15 cells at 1 uM after 16 hrs by quantitative real-time PCR analysis; assay type: ADME, Cricetulus griseus
Procedure, shortened: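 SRD15 cells (Insig-1/Insig-2-deficient CHO-7) in Medium A with 5% FBS, compound for 16 h; Hmgcr mRNA by quantitative real-time PCR in triplicate, comparative CT method normalized to hamster GAPDH, control defined as 1; mean ± s.d., n = 3 independent experiments.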

Compound: CC(C)c1c(C(=O)Nc2ccccc2)c(-c2cccc(OCCCc3cn(CCOCCOCCOCCOCCNc4cccc5c4C(=O)N(C4CCC(=O)NC4=O)C5=O)nn3)c2)c(-c2ccc(F)cc2)n1CC[C@@H](O)C[C@@H](O)CC(=O)O (some centres not stated)
- Activity [1]: Dose-dependent effect
- DC50 [2]: 100 nM
- fold change (FC) [3]: 0.4
- fold change (FC) [4]: 0.3
- Activity [5]: inactive
- Activity [6]: inactive
- Activity [7]: Non-Toxic
